According to publication PMC4096040 (The Journal of endocrinology, 2012):

Columns and labels:
[1] = tested on: diaminopeptidyl peptidase-4 (DPP4); conditions: removal of the N-terminal two amino acids; ref Lovshin & Drucker 2009; cited from earlier work
[2] = tested on: NEP 24.11, known as neprilysin; conditions: products include GLP1(28–36)amide; ref Hupe-Sodmann et al. 1995; cited from earlier work
INS-1 cells [3] = assay: JC-1 Mitochondrial Membrane Potential Assay; format: cell-based; conditions: 18.25 μM t-BHP alone, 48 h, Fig. 2C
INS-1 cells [4] = assay: Pan caspase activity; format: cell-based; conditions: 18.25 μM t-BHP alone, compared with the control group, Fig. 4C
INS-1 cells [5] = assay: Mitochondrial cytochrome c release; format: cell-based; conditions: 18.25 μM t-BHP alone, 72 h, Fig. 4A
How it was run: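 INS-1 cells (100 000/well) were left untreated, given 18.25 μM t-BHP alone, or given t-BHP with 10 μM test compound for 72 h. They were processed according to the kit protocol, with cytochrome c labelled by FITC and nuclei by DAPI. Fluorescence microscopy followed, scoring loss of green signal as cytochrome c release.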

Compound | T1/2 of modification to GLP1(9–36)amide by DPP4 [1] [min] | cleavage by NEP 24.11 [2] | mitochondrial potential, stressor alone (INS-1 cells [3]) | caspase activity, stressor alone (INS-1 cells [4]) | cytochrome c release, stressor alone (INS-1 cells [5])
GLP1(7–36)amide: 30 amino acid insulinotropic form of GLP1, known GLP1 receptor agonist | 1 to 2 | cleaves GLP1(7–36)amide into several smaller peptides |  |  | 
CC(C)(C)OO [t-BHP, tert-butyl hydro-peroxide] |  |  | loss of mitochondrial potential | significant increase in caspase-3 activity | stimulated cytochrome c release
